In ChEMBL document CHEMBL1122148, “Affinity therapeutics. 1. Selective incorporation of 2-thiouracil derivatives in murine melanomas. Cytostatic activity of 2-thiouracil arotinoids, 2-thiouracil retinoids, arotinoids, and retinoids” (1982):

Columns and labels:
S91 [1] = test: Growth inhibition of Cloudman S91 Melanoma cells at 10 uM drug concentration; values are per cent of control; details: Mus musculus
S91 [2] = test: Growth inhibition of Cloudman S91 Melanoma cells at 1 uM drug concentration; values are per cent of control; details: Mus musculus
Mus musculus [3] = test: Harding Passey melanoma tumor and organ incorporation of radioactivity 48 hr after 2.2 microCi dose injected intramuscularly in mouse kidney; type: functional
Outline: (§1)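 Harding Passey melanoma tissue (strongly melanized) was minced, and the brei was implanted subcutaneously into the right flank of DBA/2 mice. Tumors reached about 6×7 mm by 2 weeks. The ³⁵S-labelled thiouracil was injected intramuscularly into the right thigh, and animals were killed 48 h later. Four samples were taken per tumor and one per organ. Tissue was solubilized at 37 °C for 16 h, bleached, and scintillation-counted. Results are radioactivity per mg wet weight.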

Mus musculus [4] = test: Cloudman S 91 melanoma tumor and organ incorporation of radioactivity 48 hr after 2.2 microCi dose injected intramuscularly in mouse lung; type: functional
Outline: (§2)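 Cloudman S 91 cells in culture (3×10^6) were implanted subcutaneously into the right flank of DBA/2 mice. After 2 weeks the tumors were about 6×7 mm. The ³⁵S-labelled thiouracil was given intramuscularly into the right thigh, and mice were killed 48 h later. Four samples were taken per tumor and one per organ. Tissue was solubilized at 37 °C for 16 h, bleached, and counted by liquid scintillation. Results are radioactivity per mg wet weight.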

Mus musculus [5] = test: Harding Passey melanoma tumor and organ incorporation of radioactivity 48 hr after 2.2 microCi dose injected intramuscularly in mouse tumor; type: functional
Outline: as §1

Mus musculus [6] = test: Harding Passey melanoma tumor and organ incorporation of radioactivity 48 hr after 2.2 microCi dose injected intramuscularly in mouse spleen; type: functional
Outline: as §1

Mus musculus [7] = test: Cloudman S 91 melanoma tumor and organ incorporation of radioactivity 48 hr after 2.2 microCi dose injected intramuscularly in mouse tumor; type: functional
Outline: as §2

Mus musculus [8] = test: Cloudman S 91 melanoma tumor and organ incorporation of radioactivity 48 hr after 2.2 microCi dose injected intramuscularly in mouse spleen; type: functional
Outline: as §2

Mus musculus [9] = test: Harding Passey melanoma tumor and organ incorporation of radioactivity 48 hr after 2.2 microCi dose injected intramuscularly in mouse eye; type: functional
Outline: as §1

Mus musculus [10] = test: Cloudman S 91 melanoma tumor and organ incorporation of radioactivity 48 hr after 2.2 microCi dose injected intramuscularly in mouse kidney; type: functional
Outline: as §2

Mus musculus [11] = test: Harding Passey melanoma tumor and organ incorporation of radioactivity 48 hr after 2.2 microCi dose injected intramuscularly in mouse liver; type: functional
Outline: as §1

Mus musculus [12] = test: Harding Passey melanoma tumor and organ incorporation of radioactivity 48 hr after 2.2 microCi dose injected intramuscularly in mouse lung; type: functional
Outline: as §1

Mus musculus [13] = test: Cloudman S 91 melanoma tumor and organ incorporation of radioactivity 48 hr after 2.2 microCi dose injected intramuscularly in mouse liver; type: functional
Outline: as §2

Mus musculus [14] = test: Cloudman S 91 melanoma tumor and organ incorporation of radioactivity 48 h after 2.2 microCi dose injected intramuscularly in mouse eye; type: functional
Outline: as §2

Mus musculus [15] = test: Cloudman S 91 melanoma tumor and organ incorporation of radioactivity 48 hr after 1.4 microCi dose injected intramuscularly in mouse tumor; type: functional
Outline: as §2

Mus musculus [16] = test: Harding Passey melanoma tumor and organ incorporation of radioactivity 48 hr after 1.4 microCi dose injected intramuscularly in mouse liver; type: functional
Outline: as §1

Mus musculus [17] = test: Cloudman S 91 melanoma tumor and organ incorporation of radioactivity 48 hr after 1.4 microCi dose injected intramuscularly in mouse liver; type: functional
Outline: as §2

Mus musculus [18] = test: Cloudman S 91 melanoma tumor and organ incorporation of radioactivity 48 hr after 1.4 microCi dose injected intramuscularly in mouse eye; type: functional
Outline: as §2

Mus musculus [19] = test: Cloudman S 91 melanoma tumor and organ incorporation of radioactivity 48 h after 1.4 microCi dose injected intramuscularly in mouse lung; type: functional
Outline: as §2

Mus musculus [20] = test: Cloudman S 91 melanoma tumor and organ incorporation of radioactivity 48 hr after 1.4 microCi dose injected intramuscularly in mouse kidney; type: functional
Outline: as §2

Mus musculus [21] = test: Harding Passey melanoma tumor and organ incorporation of radioactivity 48 hr after 1.4 microCi dose injected intramuscularly in mouse kidney; type: functional
Outline: as §1

Mus musculus [22] = test: Harding Passey melanoma tumor and organ incorporation of radioactivity 48 hr after 1.4 microCi dose injected intramuscularly in mouse spleen; type: functional
Outline: as §1

Mus musculus [23] = test: Harding Passey melanoma tumor and organ incorporation of radioactivity 48 hr after 1.4 microCi dose injected intramuscularly in mouse lung; type: functional
Outline: as §1

Mus musculus [24] = test: Cloudman S 91 melanoma tumor and organ incorporation of radioactivity 48 hr after 1.4 microCi dose injected intramuscularly in mouse spleen; type: functional
Outline: as §2

Mus musculus [25] = test: Harding Passey melanoma tumor and organ incorporation of radioactivity 48 hr after 1.4 microCi dose injected intramuscularly in mouse eye; type: functional
Outline: as §1

Mus musculus [26] = test: Harding Passey melanoma tumor and organ incorporation of radioactivity 48 hr after 1.4 microCi dose injected intramuscularly in mouse tumor; type: functional
Outline: as §1

Mus musculus [27] = test: Harding Passey melanoma tumor and organ incorporation of radioactivity 48 hr after 5.1 microCi dose injected intramuscularly in mouse tumor; type: functional
Outline: as §1

Mus musculus [28] = test: Harding Passey melanoma tumor and organ incorporation of radioactivity 48 hr after 5.1 microCi dose injected intramuscularly in mouse liver; type: functional
Outline: as §1

Mus musculus [29] = test: Harding Passey melanoma tumor and organ incorporation of radioactivity 48 hr after 5.1 microCi dose injected intramuscularly in mouse kidney; type: functional
Outline: as §1

Mus musculus [30] = test: Harding Passey melanoma tumor and organ incorporation of radioactivity 48 hr after 5.1 microCi dose injected intramuscularly in mouse eye; type: functional
Outline: as §1

Mus musculus [31] = test: Harding Passey melanoma tumor and organ incorporation of radioactivity 48 hr after 5.1 microCi dose injected intramuscularly in mouse spleen; type: functional
Outline: as §1

Mus musculus [32] = test: Harding Passey melanoma tumor and organ incorporation of radioactivity 48 hr after 5.1 microCi dose injected intramuscularly in mouse lung; type: functional
Outline: as §1

N#CSCCCCc1cnc(S)nc1O
level, % of control at 10 µM (S91 [1]): 100%
level, % of control at 1 µM (S91 [2]): 93%

O=Cc1ccc(C(=O)OCCCCc2cnc(S)nc2O)cc1
level, % of control at 10 µM (S91 [1]): 98%
level, % of control at 1 µM (S91 [2]): 118%

C/C=C/C=C/C(=O)OCCCCc1cnc(S)nc1O
level, % of control at 10 µM (S91 [1]): 94%
level, % of control at 1 µM (S91 [2]): 139%

OCCCCc1cnc(S)nc1O
Activity (Mus musculus [3]): 26.1 c.p.m. min-1 mg-1
Activity (Mus musculus [4]): 3 c.p.m. min-1 mg-1
Activity (Mus musculus [5]): 24.8 c.p.m. min-1 mg-1
Activity (Mus musculus [6]): 1.5 c.p.m. min-1 mg-1
Activity (Mus musculus [7]): 7.6 c.p.m. min-1 mg-1
level, % of control at 10 µM (S91 [1]): 82%
Activity (Mus musculus [8]): 1.5 c.p.m. min-1 mg-1
level, % of control at 1 µM (S91 [2]): 81%
Activity (Mus musculus [9]): 2.6 c.p.m. min-1 mg-1
Activity (Mus musculus [10]): 8 c.p.m. min-1 mg-1
Activity (Mus musculus [11]): 8.8 c.p.m. min-1 mg-1
Activity (Mus musculus [12]): 4 c.p.m. min-1 mg-1
Activity (Mus musculus [13]): 6.1 c.p.m. min-1 mg-1
Activity (Mus musculus [14]): 2.7 c.p.m. min-1 mg-1

O=C1CCCC/C1=C/CCCc1cnc(S)nc1O
level, % of control at 10 µM (S91 [1]): 89%
level, % of control at 1 µM (S91 [2]): 87%

CC(=O)OCCCCc1cnc(S)nc1O
level, % of control at 10 µM (S91 [1]): 94%
level, % of control at 1 µM (S91 [2]): 90%

CCOC(=O)c1ccc(/C=C(\C)c2ccc3c(c2)CCCC3)cc1
level, % of control at 10 µM (S91 [1]): 97%
level, % of control at 1 µM (S91 [2]): 81%

C/C(=C\c1ccc(C(=O)OCCCCc2cnc(S)nc2O)cc1)c1ccc2c(c1)CCCC2
Activity (Mus musculus [15]): 4.4 c.p.m. min-1 mg-1
Activity (Mus musculus [16]): 9.9 c.p.m. min-1 mg-1
Activity (Mus musculus [17]): 6.1 c.p.m. min-1 mg-1
Activity (Mus musculus [18]): 1.8 c.p.m. min-1 mg-1
Activity (Mus musculus [19]): 3.2 c.p.m. min-1 mg-1
Activity (Mus musculus [20]): 4.5 c.p.m. min-1 mg-1
Activity (Mus musculus [21]): 6.6 c.p.m. min-1 mg-1
Activity (Mus musculus [22]): 1.2 c.p.m. min-1 mg-1
Activity (Mus musculus [23]): 3.7 c.p.m. min-1 mg-1
level, % of control at 10 µM (S91 [1]): 103%
Activity (Mus musculus [24]): 1.7 c.p.m. min-1 mg-1
level, % of control at 1 µM (S91 [2]): 78%
Activity (Mus musculus [25]): 1.9 c.p.m. min-1 mg-1
Activity (Mus musculus [26]): 10.6 c.p.m. min-1 mg-1

O=Cc1ccc(C(=O)OCCc2cnc(S)nc2O)cc1
level, % of control at 10 µM (S91 [1]): 83%
level, % of control at 1 µM (S91 [2]): 82%

C/C(=C\c1ccc(C(=O)OCCCCc2cnc(S)nc2O)cc1)c1ccc2c(c1)C(C)(C)CCC2(C)C
level, % of control at 10 µM (S91 [1]): 84%
level, % of control at 1 µM (S91 [2]): 146%

CC1=C(/C=C/C(C)=C/C=C/C(C)=C/C(=O)OCCCCc2cnc(S)nc2O)C(C)(C)CCC1
level, % of control at 1 µM (S91 [2]): 73%

C/C(=C\c1ccc(C(=O)O)cc1)c1ccc2c(c1)C(C)(C)CCC2(C)C
level, % of control at 10 µM (S91 [1]): 98%
level, % of control at 1 µM (S91 [2]): 122%

CC(O)Cc1cnc(S)nc1O (configuration not stated)
level, % of control at 10 µM (S91 [1]): 106%
level, % of control at 1 µM (S91 [2]): 134%

Oc1nc(S)ncc1CCCCBr
level, % of control at 10 µM (S91 [1]): 100%
level, % of control at 1 µM (S91 [2]): 109%

CCOC(=O)c1ccc(/C=C(\C)c2ccc3c(c2)C(C)(C)CCC3(C)C)cc1 [AROTINOID]
level, % of control at 10 µM (S91 [1]): 98%
level, % of control at 1 µM (S91 [2]): 134%

O=c1cc[nH]c(=S)[nH]1 [THIOURACIL]
Activity (Mus musculus [27]): 153.3 c.p.m. min-1 mg-1
Activity (Mus musculus [28]): 20.5 c.p.m. min-1 mg-1
level, % of control at 10 µM (S91 [1]): 97%
Activity (Mus musculus [29]): 22.3 c.p.m. min-1 mg-1
level, % of control at 1 µM (S91 [2]): 97%
Activity (Mus musculus [30]): 23.1 c.p.m. min-1 mg-1
Activity (Mus musculus [31]): 2.7 c.p.m. min-1 mg-1
Activity (Mus musculus [32]): 4.7 c.p.m. min-1 mg-1

CC1=C(/C=C/C(C)=C/C=C/C(C)=C/C(=O)O)C(C)(C)CCC1 [TRETINOIN]
level, % of control at 1 µM (S91 [2]): 11%
